Our source for the MIC80 values is ChEMBL document CHEMBL1141540, “Design, synthesis, and evaluation of 1-(N-benzylamino)-2-phenyl-3-(1H-1,2,4-triazol-1-yl)propan-2-ols as antifungal agents” (2008).

One assay concerns Candida albicans. As to the kind of experiment: Antifungal activity against Candida albicans CA98001. It is filed as functional. The procedure, abridged: (§1)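 Growth-inhibition screen against the named strain, following a previously published protocol. The read-out is MIC80, reported in ng mL⁻¹. Fluconazole and itraconazole served as positive controls.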
A further assay deals with Aspergillus fumigatus. Nature of the assay: Antifungal activity against Aspergillus fumigatus AF98003. It counts as functional. The procedure, abridged:
as §1

Values after ≈ are worked out from the molar mass of the structure shown.

What is called MIC80 is the lowest concentration that inhibits either 80% of growth or 80% of the strains tested, depending on the study. A low value points to higher susceptibility. In the case of `N#Cc1ccc(CNCC(O)(Cn2cncn2)c2ccc(Cl)cc2Cl)cc1` (stereo not drawn), the results for the MIC80 against Candida albicans and against Aspergillus fumigatus were 0.0028 µg/mL (≈ 0.00696 µM) and 4.02 µg/mL (≈ 9.99 µM), respectively.
In the same order, the values of `OC(CNCc1ccc(C(F)(F)F)cc1)(Cn1cncn1)c1ccc(Cl)cc1Cl` (stereo not drawn) are 0.024 µg/mL (≈ 0.0539 µM) and 24 µg/mL (≈ 54 µM).
Taken in the same sequence, the figures for `CN(Cc1ccc([N+](=O)[O-])cc1)CC(O)(Cn1cncn1)c1ccc(Cl)cc1Cl` (stereo not drawn) were 0.0006 µg/mL (≈ 0.00138 µM) and 1.96 µg/mL (≈ 4.49 µM).
For the compound `CN(Cc1ccc(C#N)cc1)CC(O)(Cn1cncn1)c1ccc(Cl)cc1Cl` (stereo not drawn), the results for the MIC80 with Candida albicans and in the assay on Aspergillus fumigatus were 0.00037 µg/mL (≈ 0.000889 µM) and 2.41 µg/mL (≈ 5.79 µM), respectively.
Taken in the same sequence, the figures for `CN(Cc1ccc(C(F)(F)F)cc1)CC(O)(Cn1cncn1)c1ccc(Cl)cc1Cl` (stereo not drawn) were 0.03 µg/mL (≈ 0.0653 µM) and 21.1 µg/mL (≈ 46 µM).
In the case of `O=[N+]([O-])c1ccc(CNCC(O)(Cn2cncn2)c2ccc(Cl)cc2Cl)cc1` (stereo not drawn), the MIC80 against Candida albicans was determined as 0.006 µg/mL (≈ 0.0142 µM); against Aspergillus fumigatus, 27 µg/mL (≈ 64 µM).
In the same order, the values of `Nc1ccc(CNCC(O)(Cn2cncn2)c2ccc(Cl)cc2Cl)cc1` (stereo not drawn) are 18.8 µg/mL (≈ 48 µM) and 3.06 µg/mL (≈ 7.8 µM).
Taken in the same sequence, the figures for `CN(Cc1ccc(N)cc1)CC(O)(Cn1cncn1)c1ccc(Cl)cc1Cl` (stereo not drawn) were 0.029 µg/mL (≈ 0.0714 µM) and 2.32 µg/mL (≈ 5.71 µM).
`OC(Cn1cncn1)(Cn1cncn1)c1ccc(F)cc1F` [FLUCONAZOLE] showed an MIC80 against Candida albicans of 0.19 µg/mL (≈ 0.62 µM).
In the assay with Aspergillus fumigatus, `CCC(C)n1ncn(-c2ccc(N3CCN(c4ccc(OC[C@H]5CO[C@](Cn6cncn6)(c6ccc(Cl)cc6Cl)O5)cc4)CC3)cc2)c1=O` (stereo partly drawn) [ITRACONAZOLE] displayed an MIC80 of 0.42 µg/mL (≈ 0.595 µM).
